Tests used:
[1] = compound: CC(C)C[C@H](NC(=O)[C@H](Cc1ccc(O)cc1)NC(=O)[C@H](CCCNC(=N)N)NC(=O)[C@H](CCCNC(=N)N)NC(=O)[C@@H](N)CCCNC(=N)N)C(=O)N1CCC[C@H]1C(=O)N[C@@H](CCCNC(=N)N)C(=O)N[C@@H](Cc1c[nH]c2ccccc12)C(=O)NCC(N)=O; test: (§1) Non-competitive mixed-type inhibition of SDS-activated human erythrocytes 20S proteasome chymotrypsin like activity assessed as substrate Vmax using Suc-LLVY-AMC as substrate measured every 2 mins up to 60 mins by fluorescence assay
How it was run: (§2)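 SDS-activated CP at 1.4 nM. Suc-LLVY-AMC varied from 20 to 200 μM at inhibitor levels of 0.05, 0.1 and 0.2 μM. Fluorescence read kinetically at 37 °C. […] Three independent replicates.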

[2] = compound: CC(C)C[C@H](NC(=O)[C@H](Cc1ccc(O)cc1)NC(=O)[C@@H]1CCCN1C(=O)[C@@H]1CCCN1C(=O)[C@H](CCCNC(=N)N)NC(=O)[C@@H]1CCCN1C(=O)[C@H](CCCNC(=N)N)NC(=O)[C@H](CCCNC(=N)N)NC(=O)[C@@H](N)CCCNC(=N)N)C(=O)N1CCC[C@H]1C(=O)N[C@@H](CCCNC(=N)N)C(=O)N[C@@H](Cc1c[nH]c2ccccc12)C(=O)NCC(=O)O; test: as §1; how it was run: as §2
[3] = compound: CC(C)C[C@H](NC(=O)[C@H](Cc1ccc(O)cc1)NC(=O)[C@H](CCCNC(=N)N)NC(=O)[C@H](CCCNC(=N)N)NC(=O)[C@@H](N)CCCNC(=N)N)C(=O)N1CCC[C@H]1C(=O)N[C@@H](CCCNC(=N)N)C(=O)N[C@@H](Cc1c[nH]c2ccccc12)C(=O)NCC(N)=O; test: (§3) Non-competitive mixed-type inhibition of SDS-activated human erythrocytes 20S proteasome chymotrypsin like activity assessed as substrate Km using Suc-LLVY-AMC as substrate measured every 2 mins up to 60 mins by fluorescence assay; how it was run: as §2
[4] = compound: CC(C)C[C@H](NC(=O)[C@H](Cc1ccc(O)cc1)NC(=O)[C@@H]1CCCN1C(=O)[C@@H]1CCCN1C(=O)[C@H](CCCNC(=N)N)NC(=O)[C@@H]1CCCN1C(=O)[C@H](CCCNC(=N)N)NC(=O)[C@H](CCCNC(=N)N)NC(=O)[C@@H](N)CCCNC(=N)N)C(=O)N1CCC[C@H]1C(=O)N[C@@H](CCCNC(=N)N)C(=O)N[C@@H](Cc1c[nH]c2ccccc12)C(=O)NCC(=O)O; test: as §3; how it was run: as §2

B1: Proteasome Macropain subunit MB1 (Homo sapiens), P28074 (protein)
chain: MALASVLERPLPVNQRGFFGLGGRADLLDLGPGSLSDGLSLAAPGWGVPEEPGIEMLHGTTTLAFKFRHGVIVAADSRATAGAYIASQTVKKVIEINPYLLGTMAGGAADCSFWERLLARQCRIYELRNKERISVAAASKLLANMVYQYKGMGLSMGTMICGWDKRGPGLYYVDSEGNRISGATFSVGSGSVYAYGVMDRGYSYDLEVEQAYDLARRAIYQATYRDAYSGGAVNLYHVREDGWIRVSSDNVADLHEKYSGSTP
For B1, which Vmax [1] is on record?
The Vmax was 13.5 s⁻¹.

What about the Vmax [2] of the same protein?
The Vmax was 13.6 s⁻¹.

What about the Km [3] of the same protein?
The Km was 14 µM.

What about the Km [4] of the same protein?
Its Km is 17.4 µM.

Reference: ChEMBL document CHEMBL4371016, “Proline- and Arginine-Rich Peptides as Flexible Allosteric Modulators of Human Proteasome Activity” (J Med Chem, 2019)
